Test results taken from ChEMBL document CHEMBL4765454, “Betulinic acid derived amides are highly cytotoxic, apoptotic and selective” (Eur J Med Chem, 2020).
The source made the active and inactive calls. The rule behind the calls is not given here.

Tests used:
MCF7 = assay: Cytotoxicity against human MCF7 cells assessed as reduction in cell viability incubated for 72 hrs by SRB assay; format: functional, cell-based; details: Homo sapiens, MCF7, 72 h; read-out: EC50
A-375 [1] = assay: Cell cycle arrest in human A375 cells assessed as accumulation at G2/M phase measured after 48 hrs by propidium iodide staining based flow cytometry (reference value: 10.83%); format: functional
FaDu = assay: Cytotoxicity against human FaDu cells assessed as reduction in cell viability incubated for 72 hrs by SRB assay; format: functional, cell-based; details: Homo sapiens, FaDu, 72 h; read-out: EC50
A-375 [2] = assay: Induction of apoptosis in human A375 cells assessed as late apoptotic cells at 4.8 uM measured after 48 hrs by Annexin V-FITC/propidium iodide staining based flow cytometry (reference value: 5.108%); format: functional
A-375 [3] = assay: Induction of apoptosis in human A375 cells assessed as viable cells at 4.8 uM measured after 48 hrs by Annexin V-FITC/propidium iodide staining based flow cytometry (reference value: 92.723%); format: functional; details: read-out: Activity
HT-29 = assay: Cytotoxicity against human HT-29 cells assessed as reduction in cell viability incubated for 72 hrs by SRB assay; format: functional, cell-based; details: Homo sapiens, HT-29, 72 h; read-out: EC50
A2780 = assay: Cytotoxicity against human A2780 cells assessed as reduction in cell viability incubated for 72 hrs by SRB assay; format: functional, cell-based; details: Homo sapiens, A2780, 72 h; read-out: EC50
A-375 [4] = assay: Cell cycle arrest in human A375 cells assessed as accumulation at G1 phase measured after 48 hrs by propidium iodide staining based flow cytometry (reference value: 57.3%); format: functional
A-375 [5] = assay: Cell cycle arrest in human A375 cells assessed as accumulation at G1 phase measured after 24 hrs by propidium iodide staining based flow cytometry (reference value: 44.59%); format: functional
A-375 [6] = assay: Induction of apoptosis in human A375 cells assessed as early apoptotic cells at 4.8 uM measured after 24 hrs by Annexin V-FITC/propidium iodide staining based flow cytometry (reference value: 2.194%); format: functional
NIH3T3 = assay: Cytotoxicity against mouse NIH3T3 cells assessed as reduction in cell viability incubated for 72 hrs by SRB assay; format: cell-based; details: Mus musculus, NIH3T3, 72 h; read-out: EC50
A-375 [7] = assay: Cell cycle arrest in human A375 cells assessed as accumulation at subG1 phase measured after 48 hrs by propidium iodide staining based flow cytometry (reference value: 0.57%); format: functional
A-375 [8] = assay: Induction of apoptosis in human A375 cells assessed as cell shrinkage at 4.8 uM measured after 48 hrs by microscopic analysis; format: functional, cell-based
Outline: (§1)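 A375 cells treated at 3.0, 4.8 or 6.2 µM and inspected by light microscopy after 24 h or 48 h. Cell number and morphology were scored for apoptotic features: shrinkage, strangulation and blebbing.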

A-375 [9] = assay: Induction of apoptosis in human A375 cells assessed as viable cells at 4.8 uM measured after 24 hrs by Annexin V-FITC/propidium iodide staining based flow cytometry (reference value: 90.123%); format: functional; details: read-out: Activity
A-375 [10] = assay: Induction of apoptosis in human A375 cells assessed as necrotic cells at 4.8 uM measured after 24 hrs by Annexin V-FITC/propidium iodide staining based flow cytometry (reference value: 0.331%); format: functional
A-375 [11] = assay: Induction of apoptosis in human A375 cells assessed as necrotic cells at 4.8 uM measured after 48 hrs by Annexin V-FITC/propidium iodide staining based flow cytometry (reference value: 0.547%); format: functional
A-375 [12] = assay: Cell cycle arrest in human A375 cells assessed as accumulation at S phase measured after 48 hrs by propidium iodide staining based flow cytometry (reference value: 31.3%); format: functional
[13] = Selectivity ratio of EC50 for mouse NIH3T3 cells to EC50 for human FaDu cells
A-375 [14] = assay: Cytotoxicity against human A-375 cells assessed as reduction in cell viability incubated for 72 hrs by SRB assay; format: functional, cell-based; details: Homo sapiens, A-375, 72 h; read-out: EC50
A-375 [15] = assay: Induction of apoptosis in human A375 cells assessed as late apoptotic cells at 4.8 uM measured after 24 hrs by Annexin V-FITC/propidium iodide staining based flow cytometry (reference value: 7.352%); format: functional
A-375 [16] = assay: Induction of apoptosis in human A375 cells at 4.8 uM measured after 24 hrs by microscopic analysis; format: functional, cell-based; outline: as §1
[17] = Selectivity ratio of EC50 for mouse NIH3T3 cells to EC50 for human A2780 cells; format: toxicity; details: NIH3T3 cells versus A2780 cells, read-out: Ratio EC50
A-375 [18] = assay: Induction of apoptosis in human A375 cells assessed as blebbing at 4.8 uM measured after 48 hrs by microscopic analysis; format: functional, cell-based; outline: as §1
A-375 [19] = assay: Cell cycle arrest in human A375 cells assessed as accumulation at S phase measured after 24 hrs by propidium iodide staining based flow cytometry (reference value: 47.46%); format: functional
A-375 [20] = assay: Induction of apoptosis in human A375 cells assessed as strangulation at 4.8 uM measured after 48 hrs by microscopic analysis; format: functional, cell-based; outline: as §1
[21] = Selectivity ratio of EC50 for mouse NIH3T3 cells to EC50 for human HT-29 cells; format: toxicity; details: NIH3T3 cells versus HT-29 cells, read-out: Ratio EC50
A-375 [22] = assay: Induction of apoptosis in human A375 cells assessed as early apoptotic cells at 4.8 uM measured after 48 hrs by Annexin V-FITC/propidium iodide staining based flow cytometry (reference value: 1.622%); format: functional
A-375 [23] = assay: Cell cycle arrest in human A375 cells assessed as accumulation at G2/M phase measured after 24 hrs by propidium iodide staining based flow cytometry (reference value: 7.48%); format: functional
A-375 [24] = assay: Cell cycle arrest in human A375 cells assessed as accumulation at subG1 phase measured after 24 hrs by propidium iodide staining based flow cytometry (reference value: 0.46%); format: functional
[25] = Selectivity ratio of EC50 for mouse NIH3T3 cells to EC50 for human MCF7 cells; format: toxicity; details: NIH3T3 cells versus MCF7 cells, read-out: Ratio EC50
[26] = Selectivity ratio of EC50 for mouse NIH3T3 cells to EC50 for human A375 cells; format: toxicity; details: NIH3T3 cells versus A375 cells, read-out: Ratio EC50

SMILES: C=C(C)[C@@H]1CC[C@]2(C(=O)Nc3cccc4ncccc34)CC[C@]3(C)[C@H](CC[C@@H]4[C@@]5(C)C[C@H](OC(C)=O)[C@H](OC(C)=O)C(C)(C)[C@@H]5CC[C@]43C)[C@@H]12
- EC50 (MCF7): 6.26 µM
- Activity (A-375 [1]): 0%
- EC50 (FaDu): 3.49 µM
- Activity (A-375 [2]): 12.388%
- viability at 4.8 µM (A-375 [3]): 67.4%
- EC50 (HT-29): > 30 µM
- EC50 (A2780): 3.24 µM
- Activity (A-375 [4]): 31.39%
- Activity (A-375 [5]): 37.51%
- Activity (A-375 [6]): 6.495%
- EC50 (NIH3T3): > 120 µM
- Activity (A-375 [7]): 11.49%
- Activity (A-375 [8]): Active
- viability at 4.8 µM (A-375 [9]): 80.4%
- Activity (A-375 [10]): 0.749%
- Activity (A-375 [11]): 1.342%
- Activity (A-375 [12]): 57.06%
- Ratio EC50 [13]: 34.4
- EC50 (A-375 [14]): 2.9 µM
- Activity (A-375 [15]): 10.295%
- Activity (A-375 [16]): Active
- selectivity ratio [17]: 37
- Activity (A-375 [18]): Active
- Activity (A-375 [19]): 58.53%
- Activity (A-375 [20]): Active
- selectivity ratio [21]: 4
- Activity (A-375 [22]): 18.861%
- Activity (A-375 [23]): 0.43%
- Activity (A-375 [24]): 3.53%
- selectivity ratio [25]: 19.2

SMILES: C=C(C)[C@@H]1CC[C@]2(C(=O)O)CC[C@]3(C)[C@H](CC[C@@H]4[C@@]5(C)C[C@H](O)[C@H](O)C(C)(C)[C@@H]5CC[C@]43C)[C@@H]12
- EC50 (MCF7): 15.8 µM
- EC50 (FaDu): 16.5 µM
- EC50 (HT-29): 17.7 µM
- EC50 (A2780): 12.3 µM
- EC50 (NIH3T3): 17.3 µM
- Ratio EC50 [13]: 1
- selectivity ratio [26]: 1.5
- EC50 (A-375 [14]): 11.2 µM
- selectivity ratio [17]: 1.4
- selectivity ratio [21]: 1
- selectivity ratio [25]: 1.1
